Measured values: the EternaBench riboswitch data

Test system: MS2 coat protein
Experiment: apparent Kd, MS2 coat protein; higher = weaker binding; RNA-MaP array; FMN 200 µM where present
Outline: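 Green signal from SNAP-549-labelled MS2 coat protein was normalised to red-channel RNA signal and to the median Fmax of control clusters. The protein was titrated from 0.7 or 1.5 nM, doubling to 3 µM, without and then with constant ligand, over designs transcribed by stalled E. coli RNA polymerase on Illumina sequencing-chip clusters, in 100 mM Tris-HCl pH 7.5, 80 mM KCl, 4 mM MgCl2, BSA, DTT, yeast tRNA and Tween-20. The apparent Kd is the median of filtered per-cluster binding-curve fits.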

[1] = designed as: OFF switch for flavin mononucleotide, no ligand
[2] = ligand present: flavin mononucleotide, designed as: OFF switch for flavin mononucleotide
[3] = designed as: ON switch for flavin mononucleotide, no ligand
[4] = ligand present: flavin mononucleotide, designed as: ON switch for flavin mononucleotide

Sequence	apparent Kd [1] [nM]	apparent Kd [2] [nM]	apparent Kd [3] [nM]	apparent Kd [4] [nM]
GCGUGACAUGAGGAUCACCCAUGUGAGGAUAUCUGGACACUCUUUAUUUUAGAUGUCCAGAGAAGGCACAUGCU	238	126		
GCGUGUAAUGUAGGAUAUGACACAGGAAACUGGUCAGAAGGACAUGAGGAUCACCCAUGUAAAAUGUUCAAGAAUAACACAUGC	22.9	37.8		
GCGUGUCGUGUAGGAUAUGACACAGGAAACUGGUCAGAAGGACAUGAGGAUCACCCAUGUAAAAUGUUCAAGAAUAACGCAUGC	27.8	39.2		
GCGUUGAACGAGAAGGCCAAUACAUGAGGAUCACCCAUGUUAAGAUGUUUUGGAGGAUAUCGUACGCAUUCAAUAUUGCAACGC	7.63	9.47		
GCGUUGCACGAGAAGGCCAAUACAUGAGGAUCACCCAUGUUAAAAUGUUUUGGAGGAUAUCGAUCAUCUACAAUAAAGCAACGC	12.6	11.6		
GCGUUUGUAUCACAUGUAUUACAUGAGGAUCACCCAUGUUACUAGGAUAUGUAUUAGUAUUUUCAACAGAAGGAGUAAGAACGC	18.8	23.5		
GCUACCAAAGAAGCCAACAUGAGGAUCACCCAUGUAUGUUGGUAGGAUAUCGUAUGCAAAGCAUACGAGAAGGGCUAAGGUAGC			98.8	116
GCUAUAGAUGUAGGAUAUCAUAUAGAAGCUAUGUGAGAAGGACAUGAGGAUCACCCAUGUCAAUGGAUGGAGAGAAGUUAUGGC	75.3	104		
GCUAUUGGCUAAGGAUAUGGAUACAUGAGGAUCACCCAUGUAUUUUUUGUGAUCAUAUAAAUGAUCCAGAAGGUAGCUGUUAGC	21.9	62.1		
GCUCGAUGCGCUGAGCACAUGAGGAUCACCCAUGUAAAAUGUCAGGAUAUUUACGUGCUUUAUGUAGAGAAGGGACUAUCGAGC			60.5	24.1
GCUCGUGGACAGAAGGCGACAUGAGGAUCACCCAUGUUGGCUCGGGUAUGACCAAUCCGCAUGAUCGAGGAUAUGUCUGCGGGC	419	19.2		
GCUCUUGUCAAGAAGGGCUCGCGGGACGCUGCAGCAGGAUAUUGACAUGAGGAUCACCCAUGUCGACCGGAACACCAUUGAGGG	22.2	196		
GCUGCAUAGGCAGGAUAUGCAAUAAUUCGAAUAAAAUAUAACGAAUUAACAUGAGGAUCACCCAUGUAGAAGGGCCUGUGCAGU	18.4	16		
GCUGGACAAGGAUAUACAUUCGUGCUUCGGCACGUAAGAUCACAUGAGGAUCACCCAUGUAGAAGGUGUCCAGC	67.8	612		
GCUGUAAAUGAGAAGGCGAUCAUGAAACAUGAUCGAGGAUAUCAUGUUUACAUGAGGAUCACCCAUGUAUGGGUAUAUUGCAGC			618	19.6
GCUGUCGCAUGAGGAUAUGGUCAGGUUUCCUGACCAGAAGGCAUGUCGAUAGACAUGAGGAUCACCCAUGUAGUAAAGACAGCA			855	66.1
GCUGUCGCGUGAGGAUAUGGUCGGCUUUGCUGACCAGAAGGCAUGUCAAUAGACAUGAGGAUCACCCAUGUGGUUAGGGCGGCU			1020	134
GCUUCACAUGAGGAUCACCCAUGUCUUCGGAGUCGAGGAUAUGGUAACUGUAAACAGUUGCCAGAAGGCGAGGAGC			59.6	35.5
GCUUGUGGGCAAGGAUAUCCUACGUUGUUCUGGUUCGUGUCUGUCACAUGAGGAUCACCCAUGUGGGAGAAGGUGCAUUUGGUG	19.7	17.1		
GCUUGUGUUGAGGAUAUGCGCCGGCUCGCUGGCGCAGAAGGCGGCACAUGAGGAUCACCCAUGUCAGUUCGCGC	19	157		
GGAAAUCAUGUAGGAUAUGCAUGGCGAAGCUACGCAGAAGGACAUGAGGAUCACCCAUGUUAUAGCGUCCGAUAAAGGAUGCAA	117	164		

Sequence	apparent Kd [1] [nM]	apparent Kd [2] [nM]	apparent Kd [3] [nM]	apparent Kd [4] [nM]
GGAAUACAUGAGGAUCACCCAUGUAAGGAUAUGCUGAUUAAAUUGGAUUAAUUAUGCAGCAGAAGGUACAAAAG	78.7	79.6		
GGACAUGAGGAUCACCCAUGUUCUCCAGAAGGCCGUACAUUUAAAAGUGGAUGGAUUAGUGUUGCGGAGGAUAUGGAGGUGCAA			77.1	16.7
GGACCGCGUAGAAUUAGCGGCCGGCAGGAUAUGACAUGAGGAUCACCCAUGUGAACUCCAUUGGGUCAGAAGGGCCACGACACA	20.6	96.4		
GGACGUCACAUGAACAUGAGGAUCACCCAUGUAAAUUCUCAUGAGGAUAUGGAUCCUAAUUGGAUCCAGAAGGCAUGGACGUCC			960	373
GGACGUCACAUGAACAUGAGGAUCACCCAUGUAACUAGACAUGAGGAUAUGGUUCCUAAUUGGAACCAGAAGGCAUGGACGUCC			224	33
GGAGAGGAAACAUGAGGAUCACCCAUGUGAGUGGUCCGAAUAUAGGAUAUCCACACGAGAAGUGUGGAGAAGGAUAACCUCUCC	73	90.2		
GGAGAUACAUGAGGAUCACCCAUGUAGGAUAUCGGGUAUAUAUAUGGCGAAAGCCAUAUAUAUACCGAGAAGGGCGUACACACC	8.59	8.11		
GGAGCAACAUGAGGAUCACCCAUGUAGGAUAUCGCUAUUGUAAUCAUGAAACAUGAUUACAAUAGCGAGAAGGACAUAUGCUGG	24.9	27.3		
GGAGCACACAUUAACAUGAGGAUCACCCAUGUCAAAAGACAUGAGGAUAUGGAUCCGAAAAGGAUCCAGAAGGCAUGGUUCUCC			365	19.6
GGAGCACACAUUAACAUGAGGAUCACCCAUGUCAAAGGACAUGAGGAUAUGGAUCCGAAAAGGAUCCAGAAGGCAUGGUGCUCC			173	11.1
GGAGCCGGCACCGAGGAUAUUCAUAUUAAAACAUGAGGAUCACCCAUGUAGGCCAGAAGGCCUUGGGAGAAGGCGGAUCGGCUCG			611	38.4
GGAGGACAUGAGGAUCACCCAUGUGGAUGGGCGCUAGGAUAUGCGAGAGGAGGGAGUGGAGCAGAAGGAGUGGGUU			65.6	57.5
GGAUACAUCGGAGGAUAUCAUGUAAAUACAUGAGGAUCACCCAUGUCGAUGGAGACAUCGGAGAUUGAGAAGGCCGAUGUACCG			164	8.95
GGAUAGGACAGAGGAUAUACAGAUAGGAUCUACUAUCAAACAAUCCUCACAUGAGGAUCACCCAUGUAGAAGGCUGUCCUAUCG	103	688		
GGAUAGGACAGAGGAUAUACAGAUAGGAUCUACUAUCAAACAAUCCUGACAUGAGGAUCACCCAUGUAGAAGGCUGUCCUAUCG	24.6	85.1		
GGAUAGGACAGAGGAUAUACAGAUAGGAUCUACUAUCAAACAUUCCUGACAUGAGGAUCACCCAUGUAGAAGGCUGUCCUAUCG	22.7	75.4		
GGAUAGGACAGAGGAUAUACCGAUAGGAGAUACUAUCGACUAGUCCUCACAUGAGGAUCACCCAUGUAGAAGGCUGUCCUAUCG	23.3	234		
GGAUAGGACAGAGGAUAUACCUGCUAGAGAUACUAGCAAAAUUUCCUCACAUGAGGAUCACCCAUGUAGAAGGCUGUCCUAUCG	8.45	109		
GGAUAGGACAGAGGAUAUACGGGCUAGAGAUACUAGCAAAAUUUCCUCACAUGAGGAUCACCCAUGUAGAAGGCUGUCCUAUCG	70.1	864		
GGAUAGGACAGAGGAUAUACGUGCAAGAGAUACUAGCAAAAUUUCCUCACAUGAGGAUCACCCAUGUAGAAGGCUGUCCUAUCG	57.4	331		
